Assays:
Settings in all cases: stereoisomer not certain
[1] = biological target: T1, UniProt E9PVX1
T1 sequence (whole entry): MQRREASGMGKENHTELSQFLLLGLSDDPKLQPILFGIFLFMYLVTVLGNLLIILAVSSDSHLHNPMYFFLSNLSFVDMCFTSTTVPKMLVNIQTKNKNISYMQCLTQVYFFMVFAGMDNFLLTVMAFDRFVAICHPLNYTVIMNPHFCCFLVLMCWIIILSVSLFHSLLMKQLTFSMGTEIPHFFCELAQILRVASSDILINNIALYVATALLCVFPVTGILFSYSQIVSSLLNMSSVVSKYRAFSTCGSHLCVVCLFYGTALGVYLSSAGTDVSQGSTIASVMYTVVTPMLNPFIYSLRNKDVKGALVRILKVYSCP
Outline: (§1)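 Each entry records the cell line, G-protein, co-transfected protein and tags used. Methods varied with the source, often transient luciferase assays in mammalian cell lines. A receptor–molecule pair is called responsive (active) if the original authors judged its signal statistically different from baseline and non-responsive (inactive) otherwise.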

[2] = biological target: T2, UniProt E9PZ66
T2 sequence (whole entry): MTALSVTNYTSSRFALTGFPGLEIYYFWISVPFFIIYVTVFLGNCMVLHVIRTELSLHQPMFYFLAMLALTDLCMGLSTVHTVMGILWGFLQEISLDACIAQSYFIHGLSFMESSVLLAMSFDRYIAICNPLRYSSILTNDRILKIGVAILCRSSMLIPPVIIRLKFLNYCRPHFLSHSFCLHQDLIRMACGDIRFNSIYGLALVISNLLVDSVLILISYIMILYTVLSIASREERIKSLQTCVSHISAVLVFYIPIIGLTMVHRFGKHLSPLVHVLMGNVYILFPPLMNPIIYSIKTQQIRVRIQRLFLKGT
Outline: as §1

[3] = biological target: T3, UniProt E9Q4X7
T3 sequence (whole entry): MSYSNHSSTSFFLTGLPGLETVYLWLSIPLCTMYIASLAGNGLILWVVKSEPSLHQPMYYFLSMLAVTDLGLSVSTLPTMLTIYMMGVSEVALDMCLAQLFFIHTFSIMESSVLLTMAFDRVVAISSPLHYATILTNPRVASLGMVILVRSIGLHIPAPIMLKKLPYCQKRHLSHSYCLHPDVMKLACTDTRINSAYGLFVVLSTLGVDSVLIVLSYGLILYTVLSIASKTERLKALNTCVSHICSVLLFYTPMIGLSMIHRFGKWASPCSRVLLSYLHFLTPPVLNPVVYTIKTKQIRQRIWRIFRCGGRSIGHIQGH
Outline: as §1

[4] = biological target: T4, UniProt E9Q546
T4 sequence (whole entry): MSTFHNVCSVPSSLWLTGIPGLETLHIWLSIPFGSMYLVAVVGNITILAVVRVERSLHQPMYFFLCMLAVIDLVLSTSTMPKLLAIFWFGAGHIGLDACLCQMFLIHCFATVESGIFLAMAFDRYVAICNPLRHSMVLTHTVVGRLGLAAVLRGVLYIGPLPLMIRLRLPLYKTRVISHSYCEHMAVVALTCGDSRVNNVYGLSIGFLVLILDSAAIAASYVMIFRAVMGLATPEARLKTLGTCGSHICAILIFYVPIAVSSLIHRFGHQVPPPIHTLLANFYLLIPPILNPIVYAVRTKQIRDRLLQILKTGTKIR
Outline: as §1

[5] = biological target: T5, UniProt E9Q6Z7
T5 sequence (whole entry): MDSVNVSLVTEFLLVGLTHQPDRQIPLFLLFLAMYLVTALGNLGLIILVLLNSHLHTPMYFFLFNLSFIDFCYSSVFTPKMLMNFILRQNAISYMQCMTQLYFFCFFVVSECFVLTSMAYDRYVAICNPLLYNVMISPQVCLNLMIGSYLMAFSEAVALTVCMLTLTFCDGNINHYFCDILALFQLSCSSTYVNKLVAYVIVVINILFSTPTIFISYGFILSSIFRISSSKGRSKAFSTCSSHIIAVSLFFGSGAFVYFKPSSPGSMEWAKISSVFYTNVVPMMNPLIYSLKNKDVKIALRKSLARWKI
Outline: as §1

[6] = biological target: T6, UniProt L7MU75
T6 sequence (whole entry): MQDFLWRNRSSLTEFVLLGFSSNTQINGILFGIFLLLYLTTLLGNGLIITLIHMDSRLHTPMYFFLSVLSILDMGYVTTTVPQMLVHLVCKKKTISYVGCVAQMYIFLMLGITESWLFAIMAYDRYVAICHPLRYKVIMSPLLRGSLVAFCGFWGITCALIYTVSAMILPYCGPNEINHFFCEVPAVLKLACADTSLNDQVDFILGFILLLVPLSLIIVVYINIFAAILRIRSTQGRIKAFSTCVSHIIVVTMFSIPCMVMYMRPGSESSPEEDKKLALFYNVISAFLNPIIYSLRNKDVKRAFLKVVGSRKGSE
Outline: as §1

[7] = biological target: T7, UniProt L7N210
T7 sequence (whole entry): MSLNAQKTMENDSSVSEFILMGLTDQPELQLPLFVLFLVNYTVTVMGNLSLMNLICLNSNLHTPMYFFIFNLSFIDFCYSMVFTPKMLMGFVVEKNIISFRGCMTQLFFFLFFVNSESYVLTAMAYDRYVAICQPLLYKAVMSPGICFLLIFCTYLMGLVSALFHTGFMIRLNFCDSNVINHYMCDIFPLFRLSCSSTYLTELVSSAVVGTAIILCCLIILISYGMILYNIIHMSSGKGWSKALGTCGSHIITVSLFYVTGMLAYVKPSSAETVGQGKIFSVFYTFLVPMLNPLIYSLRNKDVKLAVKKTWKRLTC
Outline: as §1

[8] = biological target: T8, UniProt Q3KPB0
T8 sequence (whole entry): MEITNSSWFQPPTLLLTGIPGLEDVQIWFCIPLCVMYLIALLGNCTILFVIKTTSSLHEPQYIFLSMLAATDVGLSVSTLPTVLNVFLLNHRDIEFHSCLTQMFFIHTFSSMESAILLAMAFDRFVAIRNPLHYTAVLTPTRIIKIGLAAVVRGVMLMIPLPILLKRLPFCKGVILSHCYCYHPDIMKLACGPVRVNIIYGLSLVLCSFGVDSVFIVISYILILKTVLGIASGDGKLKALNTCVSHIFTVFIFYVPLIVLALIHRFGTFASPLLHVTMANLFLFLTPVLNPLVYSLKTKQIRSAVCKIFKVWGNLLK
Outline: as §1

[9] = biological target: T9, UniProt Q3U0P3
T9 sequence (whole entry): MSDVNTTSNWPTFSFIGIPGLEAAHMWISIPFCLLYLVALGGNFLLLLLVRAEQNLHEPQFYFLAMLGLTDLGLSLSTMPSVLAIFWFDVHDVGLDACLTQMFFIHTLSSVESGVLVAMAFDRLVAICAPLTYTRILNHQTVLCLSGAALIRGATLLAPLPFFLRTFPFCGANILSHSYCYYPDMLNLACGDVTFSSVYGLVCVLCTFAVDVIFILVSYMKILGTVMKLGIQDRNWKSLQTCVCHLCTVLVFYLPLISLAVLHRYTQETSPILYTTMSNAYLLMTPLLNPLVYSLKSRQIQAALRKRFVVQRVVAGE
Outline: as §1

[10] = biological target: T10, UniProt Q7TQU8
T10 sequence (whole entry): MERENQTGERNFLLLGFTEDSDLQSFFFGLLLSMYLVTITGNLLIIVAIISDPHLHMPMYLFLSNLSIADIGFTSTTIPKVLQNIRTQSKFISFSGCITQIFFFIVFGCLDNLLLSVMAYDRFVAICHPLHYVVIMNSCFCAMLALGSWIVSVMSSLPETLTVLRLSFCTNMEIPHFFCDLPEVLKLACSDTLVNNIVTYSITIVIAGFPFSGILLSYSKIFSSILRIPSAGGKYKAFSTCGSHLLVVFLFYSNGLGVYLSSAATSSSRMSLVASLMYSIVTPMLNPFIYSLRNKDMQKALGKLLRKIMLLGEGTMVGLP
Outline: as §1

[11] = biological target: T11, UniProt Q7TR79
T11 sequence (whole entry): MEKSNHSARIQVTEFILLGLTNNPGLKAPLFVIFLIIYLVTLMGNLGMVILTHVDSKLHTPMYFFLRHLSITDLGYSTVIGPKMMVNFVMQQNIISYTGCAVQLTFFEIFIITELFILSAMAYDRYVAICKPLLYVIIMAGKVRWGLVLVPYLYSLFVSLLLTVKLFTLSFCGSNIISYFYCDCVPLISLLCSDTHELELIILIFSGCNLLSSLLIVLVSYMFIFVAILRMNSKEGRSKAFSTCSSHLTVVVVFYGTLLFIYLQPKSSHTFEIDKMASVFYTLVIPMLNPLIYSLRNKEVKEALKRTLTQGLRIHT
Outline: as §1

[12] = biological target: T12, UniProt B2RVX8
T12 sequence (whole entry): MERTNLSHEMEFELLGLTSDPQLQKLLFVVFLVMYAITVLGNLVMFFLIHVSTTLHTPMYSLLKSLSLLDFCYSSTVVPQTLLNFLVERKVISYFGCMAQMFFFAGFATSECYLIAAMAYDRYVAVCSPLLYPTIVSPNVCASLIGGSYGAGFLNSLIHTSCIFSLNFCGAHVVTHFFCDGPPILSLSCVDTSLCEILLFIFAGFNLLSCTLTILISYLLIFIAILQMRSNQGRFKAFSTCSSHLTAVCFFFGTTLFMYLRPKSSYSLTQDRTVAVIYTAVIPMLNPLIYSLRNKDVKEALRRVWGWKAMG
Outline: as §1

[13] = biological target: T13, UniProt K7N609
T13 sequence (whole entry): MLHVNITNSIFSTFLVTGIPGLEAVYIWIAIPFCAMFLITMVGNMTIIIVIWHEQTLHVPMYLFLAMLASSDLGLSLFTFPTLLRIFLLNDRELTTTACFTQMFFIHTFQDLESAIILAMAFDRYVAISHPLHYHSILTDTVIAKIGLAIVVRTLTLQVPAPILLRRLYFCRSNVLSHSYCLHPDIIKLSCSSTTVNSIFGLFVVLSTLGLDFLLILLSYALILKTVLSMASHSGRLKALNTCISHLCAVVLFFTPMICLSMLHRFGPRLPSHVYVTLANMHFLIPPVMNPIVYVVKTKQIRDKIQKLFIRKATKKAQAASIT
Outline: as §1

[14] = biological target: T14, UniProt Q7TQV4
T14 sequence (whole entry): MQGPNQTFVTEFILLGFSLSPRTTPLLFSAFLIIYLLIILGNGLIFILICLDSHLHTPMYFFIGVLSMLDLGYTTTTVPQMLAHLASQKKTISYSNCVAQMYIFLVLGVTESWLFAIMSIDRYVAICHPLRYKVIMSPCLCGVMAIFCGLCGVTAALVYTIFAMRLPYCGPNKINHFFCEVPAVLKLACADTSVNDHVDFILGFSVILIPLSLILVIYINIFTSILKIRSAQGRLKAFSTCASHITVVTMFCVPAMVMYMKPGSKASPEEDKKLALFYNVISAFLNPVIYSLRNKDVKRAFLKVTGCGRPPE
Outline: as §1

[15] = biological target: T15, UniProt Q7TR71
T15 sequence (whole entry): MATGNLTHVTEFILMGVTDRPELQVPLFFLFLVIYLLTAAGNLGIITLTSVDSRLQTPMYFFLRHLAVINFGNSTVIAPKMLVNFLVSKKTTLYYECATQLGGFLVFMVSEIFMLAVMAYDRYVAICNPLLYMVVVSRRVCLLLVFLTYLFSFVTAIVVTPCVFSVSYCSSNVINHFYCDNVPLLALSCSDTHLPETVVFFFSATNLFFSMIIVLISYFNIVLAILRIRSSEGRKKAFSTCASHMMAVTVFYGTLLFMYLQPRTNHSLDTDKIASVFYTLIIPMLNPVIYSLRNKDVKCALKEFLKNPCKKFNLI
Outline: as §1

[16] = biological target: T16, UniProt Q7TRA3
T16 sequence (whole entry): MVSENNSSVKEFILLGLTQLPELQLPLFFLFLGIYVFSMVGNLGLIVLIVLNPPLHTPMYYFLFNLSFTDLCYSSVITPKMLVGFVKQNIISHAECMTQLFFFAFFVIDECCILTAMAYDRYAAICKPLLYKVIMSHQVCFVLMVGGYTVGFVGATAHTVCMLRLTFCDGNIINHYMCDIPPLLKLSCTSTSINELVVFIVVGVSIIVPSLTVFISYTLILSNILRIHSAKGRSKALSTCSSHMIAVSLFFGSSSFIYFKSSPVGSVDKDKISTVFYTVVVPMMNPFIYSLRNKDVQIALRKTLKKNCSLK
Outline: as §1

[17] = biological target: T17, UniProt Q7TRE4
T17 sequence (whole entry): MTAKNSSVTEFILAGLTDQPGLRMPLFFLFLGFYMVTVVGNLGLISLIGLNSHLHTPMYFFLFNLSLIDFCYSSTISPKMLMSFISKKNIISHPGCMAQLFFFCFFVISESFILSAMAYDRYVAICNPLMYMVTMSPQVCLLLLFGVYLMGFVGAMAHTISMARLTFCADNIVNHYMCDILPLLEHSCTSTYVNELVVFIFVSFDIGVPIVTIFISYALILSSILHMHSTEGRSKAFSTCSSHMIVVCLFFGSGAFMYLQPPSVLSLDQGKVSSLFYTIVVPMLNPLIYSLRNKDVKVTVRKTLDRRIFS
Outline: as §1

Compound	odorant receptor agonist call [1]	odorant receptor agonist call [2]	odorant receptor agonist call [3]	odorant receptor agonist call [4]	odorant receptor agonist call [5]	odorant receptor agonist call [6]	odorant receptor agonist call [7]	odorant receptor agonist call [8]	odorant receptor agonist call [9]	odorant receptor agonist call [10]	odorant receptor agonist call [11]	odorant receptor agonist call [12]	odorant receptor agonist call [13]	odorant receptor agonist call [14]	odorant receptor agonist call [15]	odorant receptor agonist call [16]	odorant receptor agonist call [17]
C=C(C)C1CC=C(C=O)CC1 (stereo not drawn)	inactive	inactive	inactive	inactive	inactive	inactive	active	inactive	inactive	inactive	inactive	–	–	–	–	–	–
C=CCOC(=O)Cc1ccccc1	inactive	inactive	inactive	inactive	inactive	inactive	inactive	inactive	inactive	inactive	inactive	inactive	inactive	inactive	inactive	inactive	inactive

Reference: the M2OR odorant receptor database
